From PubChem BioAssay
ABCB6 inh MLPCN – human ABCB6 transporter inhibition | fluorescence ratio to DMSO, % at 10 µM | 0.19% of 360,000 active | K562-ABCB6 porphyrin accumulation, flow cytometry, 1 h; stronger effect = lower value;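 active = fluorescence ratio to DMSO below 75%, the collection mean minus 3 SD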;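 also: signal is porphyrin accumulated inside mitochondria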
Target sequence (Q9NP58 whole entry, looked up): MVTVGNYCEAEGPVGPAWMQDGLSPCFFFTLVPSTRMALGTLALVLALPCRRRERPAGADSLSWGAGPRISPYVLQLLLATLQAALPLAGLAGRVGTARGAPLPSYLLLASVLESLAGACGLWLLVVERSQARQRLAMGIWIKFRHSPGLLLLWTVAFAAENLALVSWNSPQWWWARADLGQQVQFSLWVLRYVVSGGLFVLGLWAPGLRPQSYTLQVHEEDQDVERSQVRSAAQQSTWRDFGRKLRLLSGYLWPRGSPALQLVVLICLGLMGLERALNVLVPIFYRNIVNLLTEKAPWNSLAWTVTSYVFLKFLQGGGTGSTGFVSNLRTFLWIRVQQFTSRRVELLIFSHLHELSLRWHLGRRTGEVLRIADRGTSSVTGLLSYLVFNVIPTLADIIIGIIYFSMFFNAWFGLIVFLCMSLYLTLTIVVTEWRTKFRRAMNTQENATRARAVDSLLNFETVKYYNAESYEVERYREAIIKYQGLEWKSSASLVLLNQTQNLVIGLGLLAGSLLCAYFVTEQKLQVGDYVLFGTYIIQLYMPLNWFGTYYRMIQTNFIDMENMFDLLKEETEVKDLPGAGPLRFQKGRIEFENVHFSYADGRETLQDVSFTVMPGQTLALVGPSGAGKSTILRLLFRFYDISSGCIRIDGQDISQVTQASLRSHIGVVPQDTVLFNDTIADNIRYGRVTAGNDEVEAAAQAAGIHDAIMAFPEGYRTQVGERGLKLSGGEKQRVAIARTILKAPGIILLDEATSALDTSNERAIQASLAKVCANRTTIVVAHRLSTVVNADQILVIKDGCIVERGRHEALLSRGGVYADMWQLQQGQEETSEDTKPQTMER
FAS TE block – inhibitors of human fatty acid synthase thioesterase domain; P49327; recombinant FAS-TE, OMFH fluorogenic substrate, fluorescence endpoint; inhibition, % at 15 µM; 0.67% of 360,000 active;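 active = compounds whose normalised, plate-corrected inhibition of enzyme fluorescence in the single-dose primary screen is 50% or more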
SENP1 FRET inh – blocks the human SENP1 SUMO protease catalytic domain | Q9P0U3 | recombinant SENP1 catalytic domain, CyPet-SUMO1-YPet FRET cleavage | inhibition, % at 10 µM | 0.21% of 360,000 active;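 active = inhibition at least 30% at 10 µM, raw YFP signal under a set limit, fluorescence ratio 0.5 to 1.5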
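system = hSENP1 catalytic domain, recombinant | reagent = SFCypet-SUMO1-SFYpet substrate at 25 nM | doses = one dose per compound, 10 µM, 0.5% DMSO | incubation = enzyme reaction for 50 min at room temperature, dark | measured by = FRET, CFP and YFP emission | controls = no-enzyme low, enzyme-DMSO high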
hiPSC survival – enhancers of human iPSC single-cell survival | survival enhancement, % at 20 µM | hiPSC single-cell survival, ATPlite luminescence; 100% = ROCK inhibitor wells, 0% = DMSO | 0.044% of 360,000 active; in the data active = survival enhancement above about 18%;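 also: cells exposed to compounds for 16 hours before the ATP read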
FAS-TE conf – FAS thioesterase (human) inhibition, confirmation | recombinant FAS-TE, OMFH fluorogenic substrate, fluorescence | 45% of 2,300 active | inhibition, % at 15 µM | shares compounds with FAS TE block;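 active = compounds inhibiting the enzyme by at least 50% at 15 µM in any one of the replicates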
Each line names hits and unclear results; the compound was inactive in the other large screens (follow-up assays come after a bar, where shown). This is a sample that favours compounds with a hit; in the whole collection about 1.1% have one here.

CC1CCCN(CCCNC(=O)c2ccc(N3CCCC3=O)cc2)C1 (stereo not drawn)	none
COc1ccc2cc(/C=N/NC(=O)c3ccc(CN(c4cccc(Cl)c4Cl)S(C)(=O)=O)cc3)c(Cl)nc2c1	FAS TE block 69 | FAS-TE conf inactive
O=C(c1ccccc1)N1CCN=C1c1ccccc1	none
C/C(=N\Nc1ccc(C(=O)O)cc1)c1ccc2c(c1)Nc1ccccc1S2	FAS TE block 71.3 | FAS-TE conf 60.7
CC12CCC(=O)N1C(C(=O)Nc1nc(-c3ccccc3Cl)cs1)CS2 (stereo not drawn)	none
CC(C)(C)c1ccc(Cn2nnc3c(=O)[nH]c(C4CCCN(C(=O)Cc5cccs5)C4)nc32)cc1 (stereo not drawn)	none
COC(=O)c1ccccc1NC(=S)N(Cc1ccc2c(c1)OCO2)Cc1cc2cccc(C)c2[nH]c1=O	FAS TE block 83 | FAS-TE conf inactive
O=C1CSc2ccc(C(=O)Nc3cccc(S(=O)(=O)Nc4ccc(Br)cc4)c3)cc2N1	FAS TE block 50 | FAS-TE conf inactive
COc1ccc(C2NC(=O)CCC2[N+](=O)[O-])c(OC)c1OC (stereo not drawn)	none
COc1ccccc1NS(=O)(=O)c1ccc(N/N=C/C=C/c2ccccc2[N+](=O)[O-])c([N+](=O)[O-])c1	FAS TE block 60.6 | FAS-TE conf inactive
C/C(=N\NC(=O)c1nnn(-c2nonc2N)c1-c1ccc(Cl)c(Cl)c1)c1ccncc1	FAS TE block 54.9 | FAS-TE conf 56.5
N#Cc1cc(NC2CCCC2)c([N+](=O)[O-])cc1C#N	FAS TE block 54 | FAS-TE conf inactive
CCC(C)c1ccccc1NC(=S)NC(=O)c1ccco1 (stereo not drawn)	none
CCn1cc(Cl)c(C(=O)NNC(=O)CCn2ccc([N+](=O)[O-])n2)n1	none
Nc1ccc2c(C(F)(F)F)cc(C(F)(F)F)nc2n1	none
O=C(N[C@@H](Cc1ccccc1)C(=O)N1CCN(S(=O)(=O)c2ccccc2F)CC1)c1ccco1	none
COCCNC(=S)N/N=C(\C)c1ccc(OC)cc1	none
CCn1c2ccccc2c2cc(NC(=O)c3ccc(C)c([N+](=O)[O-])c3)ccc21	FAS TE block 52 | FAS-TE conf inactive
COC(CNC(=O)Cc1c(C)nc2c(-c3ccccc3)c(C)nn2c1C)OC	none
O=C(Nc1c(F)cccc1F)c1ccc2c(c1)CCN2S(=O)(=O)c1ccccc1	none
O=C(COc1ccc([N+](=O)[O-])cc1)N(Cc1ccccc1)Cc1ccccc1	none
O=C(O)c1ccccc1NS(=O)(=O)c1ccc(NN=Cc2ccc(F)cc2)c([N+](=O)[O-])c1	FAS TE block 57.1 | FAS-TE conf 70.9
C[C@@]12C(=O)Nc3ccc(F)cc3C(=O)N1[C@H]1c3cc(Cl)ccc3OC[C@@H]1[C@@H]2c1ccccc1	FAS TE block 85 | FAS-TE conf inactive
CC1N(C)c2cc(NC(=O)c3cccs3)c(P(=O)(Nc3ccc([N+](=O)[O-])cc3)N3CCOCC3)cc2C1(C)C (stereo not drawn)	FAS TE block 52 | FAS-TE conf inactive
O=C(COc1ncnc2cc([N+](=O)[O-])ccc12)N(CCc1ccccc1)Cc1ccccc1	FAS TE block 62 | FAS-TE conf 52
O=C(COc1ccc([N+](=O)[O-])cc1Cl)NCCc1ccccc1	none
COc1ccccc1NS(=O)(=O)c1ccc(N/N=C/c2c(C)nn(-c3ccccc3)c2N2CCCC2)c([N+](=O)[O-])c1	FAS TE block 63.9 | FAS-TE conf inactive
CC(C(=O)Nc1nccs1)N1C(=O)c2ccccc2S1(=O)=O (stereo not drawn)	none
O=C(Nc1ccc(S(=O)(=O)N2CCOCC2)cc1)C1CC1	none
O=C1CCC[C@@H]2[C@@H](Cc3ccccc3)[C@H](N3CCN(c4ccccc4)CC3)C[C@@H]3CCN1[C@@H]32	none
COc1ccc(C(=O)NC2CCSc3ccccc32)cc1F (stereo not drawn)	none
CCCOc1ccc(NC(=O)CC2C(=O)N(C)C(=S)N2Cc2cccs2)cc1 (stereo not drawn)	FAS TE block 64 (no result: ABCB6 inh MLPCN) | FAS-TE conf 65
Cc1ccccc1N/N=C/c1c(C)nc2ccccn12	none
COc1ccc2nc(/N=C(\N)NC(=O)N3c4ccccc4Sc4ccccc43)nc(C)c2c1	none
COc1ccccc1-n1cc(-c2ccc(C)cc2)[nH]c1=S	none
O=c1cc(-c2ccc(O)c(O)c2)oc2cc(O)c([C@@H]3O[C@H](CO)[C@@H](O)[C@H](O)[C@H]3O)c(O)c12	none
COc1ccccc1NS(=O)(=O)c1cccc(C(=O)N/N=C/c2c(C)nn(-c3ccccc3)c2N2CCCC2)c1	ABCB6 inh MLPCN 74.0, FAS TE block 61.7 | FAS-TE conf inactive
O=C(C[C@H]1C[C@H](C(=O)N2CCOCC2)[C@@]2(CCC3CCCC3)c3[nH]c4ccc(Cl)cc4c3CCN2C1=O)NCC12CC3CC(CC(C3)C1)C2	FAS TE block 82 | FAS-TE conf inactive
CCOc1ccc(NS(=O)(=O)c2ccc(C(=O)N(C)CC(=O)Nc3ccccc3Br)cc2)cc1	none
CC1(C)CC[C@]2(C(=O)n3ccnc3)CC[C@]3(C)[C@H](C(=O)C=C4[C@@]5(C)C=C(C#N)C(=O)C(C)(C)[C@@H]5CC[C@]43C)[C@@H]2C1	FAS TE block 96 | FAS-TE conf 68
Cn1ncc(Cl)c1C(=O)N1CCN(c2ccc(F)cc2)CC1	none
O=C(Nc1cccc(S(=O)(=O)N2CCOCC2)c1)c1cn(-c2ccccc2)nc1-c1ccccc1	FAS TE block 51 | FAS-TE conf inactive
CC1(C(=O)Nc2cccc(C(F)(F)F)c2)Cc2c(-c3cccc(C(F)(F)F)c3)ccnc2O1 (stereo not drawn)	none
O=C(Nc1cc(Oc2ccc(Cl)cc2)cc([N+](=O)[O-])c1)c1ccco1	FAS TE block 56 | FAS-TE conf inactive
COc1ccc(CN2CC(=O)N3[C@H]4c5ccc(OC)cc5OC[C@@H]4[C@H](c4ccccc4)[C@]3(C)C2=O)cc1	FAS TE block 65.6 | FAS-TE conf inactive
CCOC(=O)c1cc(C(=O)c2cc(F)ccc2O)coc1=N	none
O=C(NCc1ccco1)C12CN(Cc3ccccc3)CC1C(c1cccc([N+](=O)[O-])c1)=NO2 (stereo not drawn)	FAS TE block 53.9 | FAS-TE conf inactive
O=C(COc1ccc(S(=O)(=O)N2CCCCC2)cc1)Nc1ccccc1F	FAS TE block 52 | FAS-TE conf 55
Cc1ccc2c(c1)[C@H]1[C@H](CO2)[C@H](c2ccccc2)[C@]2(C)C(=O)Nc3ccc(Br)cc3C(=O)N12	FAS TE block 96 | FAS-TE conf inactive
O=C1c2ccccc2C(=O)N1OS(=O)(=O)c1ccc(F)cc1	FAS TE block 71 | FAS-TE conf 50
